Data set [1] can be described thus: Partition coefficient (logP). Type of data set: physicochemical. Particulars: octanol/water. The method, boiled down:
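Octanol/water log P was estimated by calculation with commercial software, not measured experimentally.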

Data set [2] deals with Mus musculus. The experiment in a line: Tested for ability to inhibit the topical inflammatory response in the topical mouse ear(TME) model. In kind it is functional. In a few lines:
(§1)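 Mice received 25 μL on the inner surface of one ear, with five mice per group. Compound was applied in acetone/pyridine/water 97:2:1 together with 200 μg/mL PMA as irritant. Controls received vehicle alone or vehicle with PMA. Solvent was evaporated at room temperature. After 4 h, 6-mm ear punches were weighed wet to measure edema. ED50 came from four-point titrations.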

The next data set is filed under the species Homo sapiens. The experiment in a line: Inhibitory activity against production of leukotriene B4 in isolated human polymorphonuclear leukocytes. Type of data set: functional. In a few lines: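 Leukotriene biosynthesis in human polymorphonuclear leukocytes was started with calcium ionophore A23187, and LTB₄ was quantified by radioimmunoassay. Inhibition curves came from five-point titrations fitted with a four-parameter algorithm to give IC50. Compounds were generally tested at least in duplicate, with the IC50 reported as the mean of all determinations.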

Data set [3] concerns Mus musculus. The data set can be described thus: Tested for its ability to inhibit the topical inflammatory response in the topical mouse ear(TME) model. Type of data set: functional. The method, boiled down: as §1

For `OCc1ccccc1/C=C/Cc1cc2c(cc1O)CCO2`, the logP (as a rule, a log measure of how a compound divides between an organic and an aqueous phase) in data set [1] is 3.5. The ED50 in the data set on Mus musculus [2] came out at 0.74 uM site-1. Also, the IC50 – broadly, the concentration that gives 50% inhibition – in the data set listed under Homo sapiens was 130 nM.
In data set [1], `COc1ccc(O)c(COc2ccccc2)c1` showed a logP of 3.3. Half-maximal inhibition in the data set filed under Homo sapiens (IC50) was put at 1400 nM.
`COc1ccc(O)c(CCc2ccccc2)c1` showed a logP in data set [1] of 4.3. Besides, half-maximal inhibition in the data set filed under Homo sapiens (IC50) required 120 nM.
For the compound `CC(=O)c1ccc(/C=C/Cc2cc3c(cc2O)CCO3)cc1`, in data set [1], the logP amounted to 4. Besides, the ED50 with Mus musculus [2] is listed as 0.54 uM site-1. This compound displayed an IC50 in the data set filed under Homo sapiens of 60 nM.
Compound `COc1ccc(O)c(CSc2ccccc2CO)c1` came in with a logP in data set [1] of 2.9. For the same compound, in the data set with Mus musculus [2], the ED50 amounted to 0.87 uM site-1. Further, 8700 nM corresponded to half-maximal inhibition in the data set listed under Homo sapiens (IC50).
For the compound `CC(=O)c1ccc(SCc2cc3c(cc2O)CCCO3)cc1`, the logP in data set [1] came out at 4.2. In the data set listed under Homo sapiens, this compound came in with an IC50 of 440 nM.
In data set [1], `N#Cc1cc(NCc2cc3c(cc2O)CCO3)cs1` displayed a logP of 2.8. The same compound displayed an IC50 in the data set listed under Homo sapiens of 440 nM.
Consider `COc1ccc(O)c(CNc2ccccc2)c1`, for which the logP in data set [1] was 2.8. Moreover, in the data set on Mus musculus [3], the ED50 worked out at 0.61 uM site-1. Moreover, 4700 nM corresponded to half-maximal inhibition in the data set filed under Homo sapiens (IC50).
Turning to `N#Cc1ccc(NCc2cc3c(cc2O)CCO3)s1`, the logP in data set [1] amounted to 2.8. In addition, the IC50 in the data set filed under Homo sapiens stood at 990 nM.
In turn, `Oc1cc2ccoc2cc1CNc1ccccc1` yielded a lipophilicity (logP) in data set [1] of 3.3. Besides, the ED50 in the data set on Mus musculus [2] is reported as 0.97 uM site-1. Besides, the IC50 in the data set filed under Homo sapiens is 11000 nM.
On the same counts, the results for `OCc1ccccc1NCc1c(O)ccc2c1CCCO2` are 2.4, 0.6 uM site-1 and 17000 nM.
In data set [1], `Oc1cc2c(cc1CNc1ccccc1)OCCC2` showed a logP of 3.5. The same compound yielded an ED50 in the data set on Mus musculus [2] of 0.67 uM site-1. The compound further gave an IC50 in the data set listed under Homo sapiens of 1700 nM.
`O=Cc1ccccc1/C=C/Cc1cc2c(cc1O)CCO2` returned a logP in data set [1] of 3.9. Half-maximal inhibition in the data set listed under Homo sapiens (IC50) required 70 nM.
In data set [1], `CCOC(=O)c1ccc(NCc2cc3c(cc2O)CCCO3)cc1` registered a logP of 4.6. In addition, in the data set filed under Homo sapiens, the IC50 turned out to be 600 nM.
In data set [1], `COc1ccc(O)c(C/C=C/c2ccccc2)c1` came in with a logP of 4.4. The compound further showed an ED50 in the data set on Mus musculus [2] of 1.08 uM site-1. For the same compound, the IC50 in the data set listed under Homo sapiens came out at 250 nM.
In turn, `COc1ccc(O)c(CNc2ccc(C#N)s2)c1` showed a logP in data set [1] of 2.7. For the same compound, it took 2600 nM to reach half-maximal inhibition in the data set listed under Homo sapiens (IC50).
`COc1ccc(O)c(CNc2ccc(F)cc2F)c1` displayed a logP in data set [1] of 3.5. In addition, in the data set listed under Homo sapiens, inhibition was half-maximal at 1300 nM (IC50).
Consider `Oc1cc2c(cc1CNc1ccccc1)OCC2`, for which the logP in data set [1] came to 2.9. This compound had an IC50 in the data set listed under Homo sapiens of 490 nM.
In data set [1], `OCc1ccccc1SCc1cc2c(cc1O)CCCO2` showed a logP of 3.6. In addition, the IC50 in the data set listed under Homo sapiens was determined as 1400 nM.
In turn, `OCc1ccccc1NCc1cc2occc2cc1O` yielded a logP in data set [1] of 2.2. In the data set with Mus musculus [2], this compound gave an ED50 of 0.44 uM site-1. In the data set filed under Homo sapiens, this compound returned an IC50 of 42000 nM.
The compound `Oc1ccc2c(c1CNc1ccc(F)cc1F)CCCO2` gave a logP in data set [1] of 4.2. For the same compound, in the data set listed under Homo sapiens, inhibition was half-maximal at 1400 nM (IC50).
Turning to `COc1ccc2c(c1)c(CC(=O)O)c(C)n2C(=O)c1ccc(Cl)cc1` [INDOMETHACIN], the ED50 in the data set with Mus musculus [2] turned out to be 0.64 uM site-1.
As to `OCc1ccccc1CCCc1cc2c(cc1O)CCO2`, the logP in data set [1] is 4. In the data set filed under Homo sapiens, this compound yielded an IC50 of 190 nM.
In data set [1], `N#Cc1ccc(NCc2cc3c(cc2O)CCCO3)cc1` returned a logP of 3.6. Moreover, the ED50 with Mus musculus [2] is 1.61 uM site-1. The compound also had an IC50 in the data set listed under Homo sapiens of 1600 nM.
The corresponding values for `CC(=O)c1ccc(NCc2cc3c(cc2O)CCCO3)cc1` are 3.5, 0.35 uM site-1 and 4100 nM.
On the same counts, the results for `OCc1ccccc1NCc1cc2c(cc1O)CCCO2` are 2.4, 0.49 uM site-1 and 21000 nM.
Regarding `CC(=O)c1ccc(NCc2cc3c(cc2O)CCO3)cc1`, in data set [1], the logP turned out to be 2.9. Also, the ED50 in the data set with Mus musculus [2] came to 0.35 uM site-1. This compound also came in with an IC50 in the data set filed under Homo sapiens of 1200 nM.
In turn, `Oc1cc2c(cc1CNc1ccc(F)cc1F)OCC2` yielded a logP in data set [1] of 3.6. The same compound gave an IC50 in the data set listed under Homo sapiens of 660 nM.
Compound `Oc1cc2c(cc1CNc1ccc(F)cc1F)OCCC2` had a logP in data set [1] of 4.2. The compound also displayed an IC50 in the data set filed under Homo sapiens of 1300 nM.
In data set [1], `OCc1ccccc1NCc1cc2c(cc1O)CCO2` gave a logP of 1.9. The same compound displayed a concentration for half-maximal inhibition (IC50) in the data set listed under Homo sapiens of 11000 nM.
On the same counts, the results for `COc1ccc(O)c(CSc2ccccc2)c1` are 3.9 and 590 nM.
In the case of `CC(=O)c1ccc(NCc2c(O)ccc3c2CCCO3)cc1`, in data set [1], the logP stood at 3.5. This compound also showed an IC50 in the data set listed under Homo sapiens of 11000 nM.

The values are drawn from ChEMBL document CHEMBL1124721, “Antioxidant-based inhibitors of leukotriene biosynthesis. The discovery of 6-[1-[2-(hydroxymethyl)phenyl]-1-propen-3-yl]-2,3-dihydro-5- benzofuranol, a potent topical antiinflammatory agent” (J Med Chem, 1990).
